Fibroblast inh – blocks proliferation of human lung fibroblasts. LL 47 human lung fibroblast viability, ATP luminescence; stronger effect = lower value. viability, % at 10 µM. 1.1% of 85,000 active;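 active means viability at or below 50% in the single dose screen; inactive means viability above 50%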;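 further: compound exposure lasted 72 h before the ATP readout; 100% = median luminescence of untreated cell-only wells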
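test system = LL 47 human lung fibroblasts | amount = 1,150 fibroblasts seeded per well | medium = 15% FBS in IMEM | times = overnight cell rest, 72 h compound treatment at 37 °C | measured by = CellTiter-Glo luminescence measuring cellular ATP | read-out = viability percentage against median untreated-cell control | benchmarks = cell-only wells, no compound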
bCat KO growth – beta-catenin-lacking colon tumor cell growth suppression. HCT116 beta-catenin knockout viability, CellTiter-Glo, 60 h; stronger effect = lower value. viability, % at 10 µM. 1.5% of 140,000 active. AID 818;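 active means viability at or under a set limit, the compound median less 4 SD, cut at about 6% in these data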;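 further: 0% = Hyamine 1622 control at 20 µM and 100% = untreated cell control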
Pyk2 oligo antag – blocks oligomerization of human Pyk2 in cells. Q14289. Q293 cells, Pyk2 FERM NanoBiT luminescence; stronger effect = lower value. z-score (the deposit names both 25 µM and 10 µM). 0.83% of 99,000 active. AID 1347419;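 active means Z-score of -3 or lower, scaled per plate to the spread of control and sample wells; inactive means z-score above -3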;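 further: negative z-score means lost luminescence so less FERM oligomerization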
Target sequence (Q14289 whole entry, looked up): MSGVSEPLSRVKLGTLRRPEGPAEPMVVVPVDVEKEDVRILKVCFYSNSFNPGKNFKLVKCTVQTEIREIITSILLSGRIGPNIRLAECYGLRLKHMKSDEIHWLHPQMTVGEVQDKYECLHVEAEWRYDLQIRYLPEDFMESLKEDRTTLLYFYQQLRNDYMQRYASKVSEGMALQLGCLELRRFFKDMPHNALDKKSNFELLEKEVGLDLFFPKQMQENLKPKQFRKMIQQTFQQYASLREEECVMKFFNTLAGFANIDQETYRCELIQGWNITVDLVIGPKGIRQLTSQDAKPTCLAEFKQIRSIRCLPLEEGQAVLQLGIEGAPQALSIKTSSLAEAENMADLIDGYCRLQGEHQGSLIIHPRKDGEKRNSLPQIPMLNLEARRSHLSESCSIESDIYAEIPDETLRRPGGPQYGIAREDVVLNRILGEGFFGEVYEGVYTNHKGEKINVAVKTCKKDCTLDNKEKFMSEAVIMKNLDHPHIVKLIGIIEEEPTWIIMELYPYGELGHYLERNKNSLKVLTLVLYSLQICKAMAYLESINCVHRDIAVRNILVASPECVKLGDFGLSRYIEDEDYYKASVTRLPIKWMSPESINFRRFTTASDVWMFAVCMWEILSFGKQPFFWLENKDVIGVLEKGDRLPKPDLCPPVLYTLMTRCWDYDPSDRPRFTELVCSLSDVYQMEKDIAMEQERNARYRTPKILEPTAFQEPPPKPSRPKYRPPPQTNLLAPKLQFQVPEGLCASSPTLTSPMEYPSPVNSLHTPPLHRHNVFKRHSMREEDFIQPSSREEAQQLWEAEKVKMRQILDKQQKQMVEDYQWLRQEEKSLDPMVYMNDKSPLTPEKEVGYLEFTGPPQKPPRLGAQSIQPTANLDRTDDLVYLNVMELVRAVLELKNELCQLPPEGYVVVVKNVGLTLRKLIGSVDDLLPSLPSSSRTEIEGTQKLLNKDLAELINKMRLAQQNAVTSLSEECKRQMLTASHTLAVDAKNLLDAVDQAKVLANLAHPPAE
H69AR growth 86K – growth inhibitors of human H69AR lung tumor cells | H69AR lung tumor viability, ATP luminescence, 72 h; stronger effect = lower value | viability, % at 10 µM | 6% of 85,000 active | AID 598;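 active means viability at or below 40%; inactive means viability above 40%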;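 further: multidrug resistant small cell line overexpressing MRP-1 efflux transporter; 100% = mean luminescence of untreated control wells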
HUVEC prolif 384 – blocks proliferation of human endothelial cells; viability, % at 10 µM (by protocol); 1.1% of 86,000 active; HUVEC proliferation, CellTiter-Glo luminescence, 72 h; stronger effect = lower value; AID 648;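 active means viability at or below 30%; inactive means viability above 30%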;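 further: 100% = median luminescence of DMSO-only cell control wells on each plate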
PTEN del growth – PTEN-deleted cell growth suppression. 1.2% of 140,000 active. HCT116 PTEN-null viability, CellTiter-Glo, 60 h; stronger effect = lower value. viability, % at 10 µM;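 active means viability at or below a set limit, 4 SD under the median of all tested compounds, cut at about 3.7% in these data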;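 further: PTEN knockout HCT116 line with beta catenin targeted HCT116 as companion control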
An asterisk follows results filed as active. Shown is part of a subset that was picked to be rich in hits.

`Cc1ccc(Nc2nc(C(=O)N3CCC(C(=O)NCCN4CCOCC4)CC3)cs2)cc1` gave Fibroblast inh 100, bCat KO growth 106, Pyk2 oligo antag -0.02, H69AR growth 86K 99, HUVEC prolif 384 92 and PTEN del growth 99.
`CC(=NCc1cccc(Cl)c1)c1nc(-c2ccco2)oc1O` gave bCat KO growth 84 and PTEN del growth 89.
`Cc1ccc(OCC(=O)NNC(=O)C(=O)N2CCCC2)c(C)c1` gave bCat KO growth 104 and PTEN del growth 100.
`COC(=O)c1ccc(=O)n(Cc2ccco2)c1` gave Fibroblast inh 106, bCat KO growth 86, Pyk2 oligo antag 0.36, H69AR growth 86K 91, HUVEC prolif 384 100 and PTEN del growth 89.
Screening O=C(Nc1cccc(F)c1)C1CCN(C(=O)c2ccc(Br)cc2)CC1 returned Fibroblast inh 102, bCat KO growth 69, Pyk2 oligo antag 0.01, H69AR growth 86K 34*, HUVEC prolif 384 92 and PTEN del growth 69.
Screening C=CCc1ccc(OCC(O)CN2CCC(Cc3ccccc3)CC2)c(OC)c1 (stereo not drawn) returned Fibroblast inh 85, bCat KO growth 22, Pyk2 oligo antag 0.49, H69AR growth 86K 21*, HUVEC prolif 384 14* and PTEN del growth 29.
`CC1CN(C2CCN(S(=O)(=O)Cc3ccccc3)CC2)CC(C)O1` (stereo not drawn) gave Fibroblast inh 89, bCat KO growth 103, Pyk2 oligo antag -0.27, H69AR growth 86K 100, HUVEC prolif 384 95 and PTEN del growth 104.
CCN1C(=O)C2(C(C#N)=C(N)Oc3n[nH]c(-c4ccc(Cl)cc4)c32)c2ccccc21 (stereo not drawn) was read as Fibroblast inh 97, bCat KO growth 94, Pyk2 oligo antag -3*, H69AR growth 86K 46, HUVEC prolif 384 103 and PTEN del growth 96.
Screening O=C(NNc1nc2cc3c(cc2s1)OCO3)c1cccc(F)c1 returned bCat KO growth 0.6* and PTEN del growth 0.2*.
CCOC(=O)c1ccccc1NC(=O)CSc1nc2c(c(=O)n(C)c(=O)n2C)n1C was read as bCat KO growth 101, H69AR growth 86K 32*, HUVEC prolif 384 107 and PTEN del growth 97.
Cc1cc(C)nc(NN2C(=O)/C(=C/c3ccc(O)cc3)SC2=S)n1 was read as bCat KO growth 84, Pyk2 oligo antag -3.5* and PTEN del growth 87.
For COC(=O)c1[nH]c2cc(C)ccc2c1NC(=O)CN1CCCc2ccccc21 the results were bCat KO growth 5.5*, Pyk2 oligo antag 0.41 and PTEN del growth 4.
COc1ccc(CN(C)C2CCCCC2)cc1 was read as Fibroblast inh 102, bCat KO growth 100, Pyk2 oligo antag -0.31, H69AR growth 86K 86, HUVEC prolif 384 102 and PTEN del growth 91.
For C(=C\c1nc(N2CCCCCC2)c2ccccc2n1)/c1ccccc1 the results were bCat KO growth 3.3* and PTEN del growth 8.
Screening CCc1nnc(NC(=O)c2ccc3c(c2)C(=O)N(C(C)(C)C)C3=O)s1 returned Fibroblast inh 101, bCat KO growth 99, Pyk2 oligo antag -0.76, H69AR growth 86K 39*, HUVEC prolif 384 87 and PTEN del growth 97.
For COc1ccc(NC(=O)c2ccco2)cc1NC(=O)c1ccc(Br)o1 the results were Fibroblast inh 104, bCat KO growth 92, Pyk2 oligo antag -1, H69AR growth 86K 57, HUVEC prolif 384 82 and PTEN del growth 81.
For COc1cc(/C=C(\NC(C)=O)C(=O)Nc2cccc(O)c2)ccc1OC(C)=O the results were bCat KO growth 86 and PTEN del growth 94.
For CC1=C(C(=O)OCc2ccc3c(c2)OCO3)C(c2ccccc2)NC(=O)N1 (stereo not drawn) the results were Fibroblast inh 82, bCat KO growth 24, Pyk2 oligo antag -3.4*, H69AR growth 86K 23*, HUVEC prolif 384 26* and PTEN del growth 23.
`Cc1nn(Cc2cccc(C(=O)NC34CC5CC(CC(C5)C3)C4)c2)c(C)c1Br` gave Fibroblast inh 91, bCat KO growth 77, Pyk2 oligo antag -1.3, H69AR growth 86K 98, HUVEC prolif 384 29* and PTEN del growth 79.
Screening CCc1ccc(NC(=O)CSc2nc3cc(C(=O)OC)ccc3c(=O)n2CC2CCCO2)cc1 (stereo not drawn) returned Fibroblast inh 36*, bCat KO growth 48, Pyk2 oligo antag -0.88, H69AR growth 86K 3.5*, HUVEC prolif 384 48 and PTEN del growth 8.
For CCN(CC)S(=O)(=O)c1cccc(C(=O)OCc2cc(=O)n3nc(C)sc3n2)c1 the results were Fibroblast inh 102, bCat KO growth 103, Pyk2 oligo antag 0.9, H69AR growth 86K 97, HUVEC prolif 384 106 and PTEN del growth 104.
`CCn1ncc(CNC(=O)c2cccc([N+](=O)[O-])c2)c1C` gave bCat KO growth 102 and PTEN del growth 103.
For O=C(COC(=O)c1c2c(nc3ccccc13)CCCC2)Nc1ccc2c(c1)OCO2 the results were Fibroblast inh 103, bCat KO growth 37, Pyk2 oligo antag -3.5*, H69AR growth 86K 36*, HUVEC prolif 384 68 and PTEN del growth 24.
Screening CN(C)CCCN(C(=O)c1cc2ccccc2oc1=O)c1nc2c(F)cccc2s1 returned bCat KO growth 95 and PTEN del growth 114.
Screening CCc1c(C)nc2ncnn2c1NCCc1ccc(OC)cc1 returned Fibroblast inh 68, bCat KO growth 15, Pyk2 oligo antag -0.52, H69AR growth 86K 13*, HUVEC prolif 384 80 and PTEN del growth 15.
For CCc1ccc(N2CC(C(=O)OCC(=O)Nc3cc(C)on3)CC2=O)cc1 (stereo not drawn) the results were bCat KO growth 107, Pyk2 oligo antag 0.19, H69AR growth 86K 37*, HUVEC prolif 384 104 and PTEN del growth 106.
Screening Cc1cc(Cl)c(OCCCNCc2ccccc2)c(Br)c1 returned bCat KO growth 1.5*, Pyk2 oligo antag 0.32 and PTEN del growth 1.2*.
CC(=O)c1ccc(N2CCC(c3cc(-c4ccc(Cl)cc4Cl)n[nH]3)CC2)c([N+](=O)[O-])c1 was read as bCat KO growth 28, Pyk2 oligo antag -3 and PTEN del growth 35.
For CCCCCn1c(CN2CCN(c3cccc(Cl)c3)CC2)nc2c1c(=O)[nH]c(=O)n2C the results were Fibroblast inh 84, bCat KO growth 60, Pyk2 oligo antag -1.1, H69AR growth 86K 39*, HUVEC prolif 384 64 and PTEN del growth 48.
For O=C(Cn1nnc(-c2ccccc2)n1)NCc1ccco1 the results were Fibroblast inh 99, bCat KO growth 90, Pyk2 oligo antag -0.73, H69AR growth 86K 107, HUVEC prolif 384 102 and PTEN del growth 87.
`COc1ccc(S(=O)(=O)N2CCC(C(=O)N3CCc4ccccc4C3)CC2)cc1Cl` gave Fibroblast inh 95, bCat KO growth 96, Pyk2 oligo antag -0.7, H69AR growth 86K 41, HUVEC prolif 384 79 and PTEN del growth 79.
For CS(=O)(=O)Cc1nc2ccccc2oc1=O the results were Fibroblast inh 107, bCat KO growth 54, Pyk2 oligo antag 0.19, H69AR growth 86K 22*, HUVEC prolif 384 112 and PTEN del growth 47.
`Cc1ccc2oc(=O)c3cnn(CC(=O)N4CCN(c5ccccc5)CC4)c3c2c1` gave Fibroblast inh 96, bCat KO growth 77, H69AR growth 86K 75, HUVEC prolif 384 83 and PTEN del growth 77.

Compound activity deposited in PubChem BioAssay by several laboratories.
